In data set [1] the test system is Trypanosoma brucei rhodesiense. Description: Antitrypanosomal activity against Trypanosoma brucei rhodesiense STIB900 trypomastigotes infected in NMRI mouse assessed as survival and aparasitemic condition at 5 mg/kg, ip administered from day 3 to day 6 postinfection measured after 60 days postinfection. In kind it is functional, organism-based. On the set-up: dose 5 mg/kg. The procedure, abridged: (§1)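 STIB900 acute mouse model with 4 mice per group. Compound in DMSO diluted with water to a final 10% DMSO, given intraperitoneally once daily for four days. An infected, untreated control group was included. Tail blood checked for parasitemia until day 60. Mice alive and aparasitemic at day 60 counted as cured; deaths recorded for mean survival time.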

Data set [2] concerns Trypanosoma brucei rhodesiense. The experiment in a line: Antiprotozoal activity against Trypanosoma brucei rhodesiense STIB900 trypomastigotes after 70 hrs by alamar blue assay. In kind it is functional, organism-based. The method, boiled down: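 Bloodstream forms, 2000 per well, in MEM with Earle's salts plus 0.2 mM 2-mercaptoethanol, 1 mM pyruvate, 0.5 mM hypoxanthine and 15% heat-inactivated horse serum. Exposed to serial dilutions (DMSO ≤1%) for 70 h at 37 °C in 5% CO₂. Resazurin then added for a further 2-6 h. IC50 from sigmoidal curves; two independent runs in duplicate.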
(Alamar Blue is a resazurin reagent that responds to reducing activity.)

The test system of the next data set is Leishmania donovani. The experiment in a line: Antiprotozoal activity against Leishmania donovani MHOM/SD/62/1S-CL2D axenic amastigotes after 72 hrs. It is filed as functional, organism-based. The procedure, abridged:
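L. donovani axenic amastigotes, adapted from promastigotes and grown in amastigote medium at 37 °C. 6 × 10⁴ parasites per well with 2-fold compound dilutions (DMSO ≤1%), incubated 72 h at 37 °C in humidified 5% CO₂. Growth read by tetrazolium (CellTiter) absorbance at 490 nm. IC50 from a four-parameter dose-response fit. Average of duplicate determinations.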

A short description of data set [3]: Selectivity index, ratio of IC50 for rat L6 cells to IC50 for chloroquine-resistant Plasmodium falciparum K1. In kind it is toxicity, cell-based. The following applies: read-out: Ratio IC50. The method, boiled down: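 Ratio of L6 IC50 to K1 IC50. L6 cells: Alamar blue assay after 70 h, 37 °C. K1: [3H]-hypoxanthine incorporation in infected red cells over 48 + 24 h at 37 °C under low O2. IC50s from sigmoidal curves, two independent runs in duplicate.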

Data set [4] can be described thus: Selectivity index, ratio of IC50 for rat L6 cells to IC50 for Leishmania donovani MHOM/SD/62/1S-CL2D axenic amastigotes. It is filed as toxicity, cell-based. The following applies: read-out: Ratio IC50. The method, boiled down:
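Amastigotes: 6 × 10⁴ parasites/well with 2-fold dilutions, 72 h at 37 °C in 5% CO2. Growth read by tetrazolium CellTiter absorbance at 490 nm; IC50 from a four-parameter dose-response fit.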

For data set [5], the system named is Trypanosoma brucei rhodesiense. The experiment in a line: Antitrypanosomal activity against Trypanosoma brucei rhodesiense STIB900 trypomastigotes infected in NMRI mouse assessed as mouse survival at 5 mg/kg, ip administered from day 3 to day 6 postinfection. It is filed as functional. The following applies: route intraperitoneal. The method, boiled down:
(§2)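 STIB900 acute mouse model. Dosing was intraperitoneal, daily for four days, in DMSO diluted with water to 10% final DMSO. An infected untreated control group was kept. Tail blood was checked for parasitemia to day 60, and deaths were recorded to give mean survival days. Mice surviving and aparasitemic at day 60 counted as cured.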

Data set [6] can be described thus: Selectivity index, ratio of IC50 for rat L6 cells to IC50 for Trypanosoma brucei rhodesiense STIB900 trypomastigotes. It is filed as toxicity, cell-based. Conditions: read-out: Ratio IC50. The method, boiled down: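 Ratio of L6 IC50 to STIB900 IC50. L6 cells: 4000/well in RPMI 1640 with 10% FBS, 70 h at 37 °C. Bloodstream forms: 2000/well in supplemented MEM with 15% horse serum, 70 h at 37 °C. Both read by Alamar blue fluorescence; IC50s from sigmoidal curves, two independent runs in duplicate.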

The test system of another data set is L6. The experiment in a line: Cytotoxicity against rat L6 cells after 70 hrs by alamar blue assay. In kind it is cell-based. The following applies: L6, 70 h. The method, boiled down: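 L6 rat myoblasts, 4000 per well, in RPMI 1640 with 2 mM L-glutamine, HEPES, NaHCO₃ and 10% FBS. Exposed to serial dilutions (DMSO ≤1%) for 70 h at 37 °C in humidified 5% CO₂. Resazurin then added for 2-3 h; fluorescence read at ex 536/em 588 nm. IC50 from sigmoidal curves; two independent runs in duplicate.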

The subject of another data set is Plasmodium falciparum. The experiment in a line: Antiprotozoal activity after 48 hrs against chloroquine-resistant Plasmodium falciparum K1 infected erythrocytes by [3H]hypoxanthine uptake. In kind it is functional, organism-based. The method, boiled down:
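Erythrocytic stages in infected human red cells (hematocrit 1.25%, parasitemia 0.3%) in supplemented RPMI 1640 with Albumax II. Serial dilutions incubated at 37 °C in 93% N2/4% CO2/3% O2. [3H]-hypoxanthine (0.5 µCi/well) added at 48 h, then 24 h more. Incorporation counted by scintillation. IC50 from sigmoidal curves; two independent runs in duplicate.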

Data set [7] relates to Trypanosoma brucei rhodesiense. The experiment in a line: Antitrypanosomal activity against Trypanosoma brucei rhodesiense STIB900 trypomastigotes infected in NMRI mouse assessed as mouse survival at 20 mg/kg, ip administered from day 3 to day 6 postinfection. In kind it is functional. The following applies: route intraperitoneal. The procedure, abridged:
as §2

Data set [8] has as its system Trypanosoma brucei rhodesiense. The experiment in a line: Antitrypanosomal activity against Trypanosoma brucei rhodesiense STIB900 trypomastigotes infected in NMRI mouse assessed as survival and aparasitemic condition at 20 mg/kg, ip administered from day 3 to day 6 postinfection measured after 60 days postinfection. It is filed as functional, organism-based. Set-up: dose 20 mg/kg. The procedure, abridged:
as §1

Data set [9] relates to Trypanosoma brucei rhodesiense. Description: Antitrypanosomal activity against Trypanosoma brucei rhodesiense STIB900 trypomastigotes infected in NMRI mouse assessed as mouse survival at 10 mg/kg, ip administered from day 3 to day 6 postinfection. It is filed as functional. The following applies: route intraperitoneal. The procedure, abridged:
as §2

pIC50: −log10 of the molar value. Active and inactive are the calls of the source. The rule behind the calls is not given here.

Broadly, the pIC50 is the negative decadic logarithm of the IC50, by convention in mol/L. A low value points to a high IC50. On to `Cl.Cl.N=C(N)c1ccc(OCCCOc2ccc(C(=N)N)cc2Br)c(Br)c1`, for which, in data set [1], the result was inactive. Also, the negative logarithm of the IC50 (pIC50) in data set [2] was 7.72; with Leishmania donovani it was 5.93; in the data set with L6, 5.19; in the data set on Plasmodium falciparum it was 7.80. The selectivity ratio amounted to 400 in data set [3], 5 in data set [4] and 337 in [6]. Besides, the Survival in [5] came out at 13 days.
As to `Cl.Cl.Cl.Cl.N=C(N)c1ccc(OCCCCCOc2ccc(C(=N)N)cc2Cl)c(Cl)c1`, the pIC50 in data set [2] is 7.36; with Leishmania donovani, 5.84; in the data set with L6, 4.95; in the data set with Plasmodium falciparum, 7.59. Besides, the selectivity ratio in [3] was determined as 431; in data set [4] it was 8; in data set [6], 255. Further, the Survival in data set [7] was above 29.5 days. For the same compound, the outcome in data set [8] was inactive.
On to `COc1cc(C(=N)N)ccc1OCCCOc1ccc(C(=N)N)cc1OC.Cl.Cl`, for which the negative-log IC50 (pIC50) in data set [2] was 7.64; in the data set on Leishmania donovani, 5.16; in the data set on L6, 3.94; with Plasmodium falciparum, 7.21. Also, the figures for the selectivity ratio in data set [3], in data set [4] and in data set [6] were 1840, 17 and 4960, respectively. The Survival in data set [5] is above 52.8 days; in data set [7], above 60 days. Also, the result in [8] was Active.
For the compound `Cl.Cl.c1cc(C2=NCCN2)ccc1NCCCCCNc1ccc(C2=NCCN2)cc1`, the outcome in [1] was Active. Also, the pIC50 in data set [2] was 9.00; in the data set with Leishmania donovani, 6.60; with L6, 4.46; in the data set on Plasmodium falciparum it was 9.00. Moreover, the selectivity ratio in data set [3] was 34500; in [4] it was 136; in data set [6] it was 34500. For the same compound, the Survival in [5] is above 60 days.
In the case of `CNC(=N)c1ccc(OCCCCCOc2ccc(C(=N)NC)cc2)cc1.Cl.Cl`, the negative logarithm of the IC50 (pIC50) in data set [2] is 7.62; in the data set on Leishmania donovani, 5.33; with L6, 3.82; in the data set on Plasmodium falciparum, 8.40. The selectivity ratio in [3] was 38000; in [4] it was 32; in data set [6], 6330. The Survival was above 41 days in [5] and above 60 days in [7]. For the same compound, in data set [8], the result was Active.
As for `Cl.Cl.N=C(N)c1ccc(OCCCOc2ccc(C(=N)N)cc2)cc1`, the pIC50 in data set [2] was 8.15; with Leishmania donovani, 5.82; in the data set on L6, 5.06; with Plasmodium falciparum, 8.22. For the same compound, the results for the selectivity ratio in [3], in [4] and in [6] were 1470, 6 and 1260, respectively. Also, in data set [7], the Survival amounted to 34 days. Also, in data set [8], the result was inactive.
With `CC(C)NC(=N)c1ccc(NCCCCCNc2ccc(C(=N)NC(C)C)cc2)cc1.Cl`, the outcome in [1] was inactive. Further, the negative-log IC50 (pIC50) is 7.30 in [2], 5.24 in the data set on Leishmania donovani, 3.90 in the data set on L6 and 8.70 in the data set with Plasmodium falciparum. The results for the selectivity ratio in [3], in data set [4] and in data set [6] were 62500, 22 and 2500, respectively. In addition, the Survival in [5] was found to be 18 days.
On to `Cl.Cl.N=C(N)c1cccc(OCCCOc2cccc(C(=N)N)c2)c1`, for which the pIC50 in data set [2] is 7.28; with Leishmania donovani, 5.22; in the data set with L6, 4.79; in the data set with Plasmodium falciparum it was 7.77. Also, the selectivity ratio in data set [3] came out at 953; in data set [4], 3; in data set [6], 312. Also, the results for the Survival in data set [9] and in data set [7] were above 40 days and above 32.8 days, respectively.
For `Cl.Cl.Cl.Cl.N=C(N)c1ccc(OCCCOc2ccc(C(=N)N)cc2Cl)c(Cl)c1`, the result in [1] was Active. Further, the negative-log IC50 (pIC50) in data set [2] is 8.40; in the data set on Leishmania donovani, 5.81; in the data set with L6, 4.61; with Plasmodium falciparum it was 7.72. Moreover, the selectivity ratio in data set [3] was 1300; in data set [4], 16; in data set [6], 6200. Also, the Survival in data set [5] is above 60 days.
Turning to `COc1cc(C(=N)N)ccc1OCCCCCOc1ccc(C(=N)N)cc1OC.Cl.Cl`, the outcome in data set [1] was inactive. Further, the negative-log IC50 (pIC50) in data set [2] was 8.00; with Leishmania donovani it was 4.62; in the data set on L6 it was 3.79; in the data set with Plasmodium falciparum, 7.68. The selectivity ratio in data set [3] turned out to be 7710; in data set [4], 7; in data set [6], 16200. The Survival in [5] came to 26 days.
Turning to `Cl.Cl.N=C(N)c1ccc(OCCCCOc2ccc(C(=N)N)cc2)cc1`, the pIC50 in [2] was 8.00; with L6 it was 5.33; in the data set on Plasmodium falciparum, 7.68. The selectivity ratio in [3] worked out at 224; in data set [6], 470. The Survival in data set [7] was found to be 24.8 days. The outcome in data set [8] was inactive.
Turning to `Cl.Cl.N=C(N)c1ccc(SCCCCCSc2ccc(C(=N)N)cc2)cc1`, in [1], the result was inactive. Also, the negative-log IC50 (pIC50) in [2] was 8.30; with Leishmania donovani it was 5.90; in the data set with L6, 5.11; in the data set on Plasmodium falciparum, 7.72. Besides, the selectivity ratio amounted to 411 in data set [3], 6 in [4] and 1560 in [6]. In data set [5], the Survival came to 32.3 days.
For `Cl.c1cc(C2=NCCN2)ccc1OCCCCCOc1ccc(C2=NCCN2)cc1`, the negative-log IC50 (pIC50) in data set [2] was 7.28; with Leishmania donovani it was 5.56; in the data set with L6, below 3.75; with Plasmodium falciparum, 8.52. In addition, the selectivity ratio was above 59300 in [3], above 64 in [4] and above 3360 in data set [6]. Moreover, the Survival in data set [7] was above 39 days. For the same compound, the result in data set [8] was inactive.
Regarding `Cl.Cl.N=C(N)c1cccc(OCCCCCOc2cccc(C(=N)N)c2)c1`, the pIC50 is 7.19 in data set [2], 5.50 in the data set on Leishmania donovani, 4.74 with L6 and 7.72 in the data set on Plasmodium falciparum. Also, the selectivity ratio came out at 968 in data set [3], 6 in data set [4] and 283 in data set [6]. Besides, in [7], the Survival was determined as 18.5 days. For the same compound, the result in [8] was inactive.
For `Cl.Cl.N=C(N)c1ccc(OCCCCCOc2ccc(C(=N)N)cc2C(N)=O)c(C(N)=O)c1`, the pIC50 is 7.35 in data set [2], below 4.30 in the data set on Leishmania donovani, below 3.77 with L6 and 7.42 in the data set with Plasmodium falciparum. Further, the selectivity ratio in data set [3] is above 4420; in data set [6] it was above 3730. In data set [7], the Survival was 26.5 days. Also, in data set [8], the result was inactive.
Turning to `Cl.Cl.N=C(Nc1ccc(OCCCCCOc2ccc(NC(=N)c3ccccc3)cc2)cc1)c1ccccc1`, the pIC50 is 6.83 in data set [2], below 4.00 with Leishmania donovani, 5.51 with L6 and 6.70 in the data set on Plasmodium falciparum. The selectivity ratio in data set [3] was 15; in data set [4], below 1; in data set [6], 21. The Survival in data set [7] is 7 days. Also, the result in data set [8] was inactive.
